This is a sample that favours compounds with a hit; in the whole collection about 2.2% have one here.
PGC1a acetyl inh: PGC1a acetylation modulation, inhibitor mode | U2OS PGC1a acetylation, AlphaScreen anti-acetyl-lysine; with virally co-expressed GCN5 acetyltransferase | inhibition, % at 15.6 µM | hit rate 0.17% among 350,000 | AID 651687;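 active means every replicate shows inhibition of at least 40%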
SIRT5 block: blocks human SIRT5 desuccinylation of peptide | Q9NXA8 | Purified SirT5, succinyl-peptide AMC, trypsin-coupled fluorescence | inhibition, % at 15 µM | hit rate 1.1% among 330,000 | AID 652115; in the data active means inhibition above about 15%
Target sequence (Q9NXA8 whole entry, looked up): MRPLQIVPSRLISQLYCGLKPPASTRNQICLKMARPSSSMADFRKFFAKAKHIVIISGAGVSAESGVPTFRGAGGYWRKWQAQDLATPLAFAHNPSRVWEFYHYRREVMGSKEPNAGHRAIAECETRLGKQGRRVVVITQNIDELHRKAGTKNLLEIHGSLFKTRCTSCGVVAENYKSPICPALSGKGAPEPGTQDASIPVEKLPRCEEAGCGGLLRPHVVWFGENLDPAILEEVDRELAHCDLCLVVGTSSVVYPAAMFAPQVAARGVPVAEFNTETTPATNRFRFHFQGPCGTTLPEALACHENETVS
FN deposit inh: fibronectin deposition inhibition. AH1F fibroblasts, Alexa488-fibronectin deposition fluorescence, overnight. inhibition, % at 12.6 µM. hit rate 0.086% among 350,000;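 active means mean inhibition across replicates of 30% or more, regardless of how many single replicates reach that level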
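Assay system: AH1F fibroblasts / Quantity: 10000 cells per well / Medium: DMEM plus 2% serum, read in PBS / Reagent: labelled fibronectin 24 nM / Dosing: single dose, pinned / Times: 1 h cell attachment, overnight exposure to compound and label / Signal: fluorescence, ex 485 nm, em 525 nm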
ERAP1 inh: inhibitors of human ERAP1 aminopeptidase; Q9NZ08; recombinant ERAP1, Leu-AMC fluorescence, 60 min; inhibition, % at 10.7 µM; hit rate 0.15% among 340,000; AID 652197;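 active means mean replicate inhibition of at least 30%, or all replicates individually reaching that 30% level; inactive means mean below 30% and not every replicate reaching it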
FGF22 binding: shifts melting point of recombinant human FGF22. Q9HCT0. recombinant FGF22 thermal shift, SYPRO orange fluorescence; percent of sucrose octasulfate shift, DMSO zero. activity (Tm shift, normalised), % at 9.99 µM. hit rate 1.5% among 340,000. AID 651658;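 active means mean Tm shift, scaled 0 neutral to 100 positive control, at about 1.3% or above, every replicate too, limit read from the data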
Target sequence (Q9HCT0 whole entry, looked up): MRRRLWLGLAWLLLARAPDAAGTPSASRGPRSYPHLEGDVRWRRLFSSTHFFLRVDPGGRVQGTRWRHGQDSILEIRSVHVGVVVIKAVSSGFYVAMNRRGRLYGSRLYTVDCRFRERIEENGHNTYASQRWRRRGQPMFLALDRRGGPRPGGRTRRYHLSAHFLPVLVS
Hits are given with their value; - = inactive; . = no result shown; ! = not confirmed by another sample.

SMILES	PGC1a acetyl inh	SIRT5 block	FN deposit inh	ERAP1 inh	FGF22 binding
COc1ccccc1C(=O)Nc1ccc2c(c1)C(=O)N(C)[C@@H]1CC[C@@H](CC(=O)NCCc3ccncc3)O[C@@H]1CO2	.	-	-	.	-
CCc1cc2c(SCC#N)ncnc2s1	-	-	-	-	43
O=C(Nc1ccc(Cl)c(Cl)c1)N[C@H]1CC[C@@H](CCn2cc(C3CC3)nn2)O[C@@H]1CO	-	-	-	-	-
O=C(CCC1CCCN(C(=O)c2ccc3c(c2)OCO3)C1)NCc1ccc(F)c(F)c1 (stereo not given)	.	-	-	-	43
CC1CCCC=CC2CC(OC(=O)CN(C)C)CC2C(O)C=CC(=O)O1 (stereo not given)	67.1	.	-	-	-
O=C(O)c1ccc(CNCc2c(Cl)cccc2Cl)cc1	-	.	-	.	.
O=C(Nc1ccccc1)OC1CC2CC1C1CCCC21 (stereo not given)	-	-	-	-	43
COc1ccc(C=NNC(=S)Nc2ccc(F)cc2)cc1OC	-	.	-	-	65
Cc1ccc(S(=O)(=O)N(C)C[C@H]2Oc3c(NC(=O)c4ccncc4)cccc3C(=O)N([C@@H](C)CO)C[C@H]2C)cc1	-	-	.	-	-
Cc1ccc(Cc2c(-c3cccc(Br)c3)nc3c(Cl)cc(C(F)(F)F)cn23)cc1	.	25.0	-	.	-
CCOC(=O)COc1cccc2c(=O)n(CC(=O)N3CCCc4ccccc43)ccc12	-	-	-	-	-
Cc1n[nH]c(=O)nc1NCc1ccco1	-	.	.	.	.
COc1ccc(/C=N/NC(=S)Nc2cccc(C(=O)O)c2)cc1OC	.	-	-	-	-
CSc1ccc(S(=O)(=O)Nc2ccc(OCC(=O)N3CCOCC3)cc2)cc1	-	-	-	-	43
COc1ccc(NC(=O)N(C)C[C@H]2Oc3ncc(C#C[C@H](C)O)cc3C(=O)N([C@@H](C)CO)C[C@H]2C)cc1	-	-	.	-	-
COc1cc(Cl)c(C)cc1NC(=O)CSc1nnc(CCC(=O)O)c(=O)[nH]1	-	22	-	-	-
CCC(C)NC(=O)CSc1nc2c(sc(=S)n2-c2cc(Cl)ccc2OC)c(=O)[nH]1 (stereo not given)	-	-	-	-	-
CCC(=O)N1C[C@H](O)COC[C@H]2O[C@@H](CC(=O)NCc3cc(F)cc(F)c3)CC[C@@H]21	-	-	-	-	-
CC(C)(C)OC(=O)N1CCC(NC(=O)c2[nH]cnc2C(=O)Nc2ccccc2)CC1	-	-	-	-	-
CCc1ccc(C(=O)COC(=O)C(CCSC)NC(=O)c2ccccc2)cc1 (stereo not given)	-	-	-	-	44
CCCCOC(=O)C1CN(c2ccccc2)N=C1C(C)=O (stereo not given)	-	-	-	-	43
CCOC(=O)C1CN(S(=O)(=O)c2ccccc2)c2cc(S(=O)(=O)CC)ccc2O1 (stereo not given)	49.7	.	-	.	.
C[C@@H]1CN([C@H](C)CO)S(=O)(=O)c2ccc(C3=CCCC3)cc2O[C@H]1CN(C)S(=O)(=O)c1ccc(F)cc1	-	-	.	-	.
C[C@@H]1CN([C@H](C)CO)C(=O)c2cccc(NS(=O)(=O)c3cccs3)c2O[C@@H]1CN(C)CC1CCCCC1	.	-	-	-	-
CCCCN1C(=O)C(O)=C(C(C)=O)C1c1ccccc1[N+](=O)[O-] (stereo not given)	.	24	-	-	-
SMILES	PGC1a acetyl inh	SIRT5 block	FN deposit inh	ERAP1 inh	FGF22 binding
C/C(O)=C(/C=NCC(=O)O)C(=O)Nc1nccs1	.	-	-	-	43.0
COc1cccc2c1C(CO)N1C(C#N)C3CC(C(=O)O)C(C1C2)N3C (stereo not given)	66	-	.	-	-
Oc1ccc(/C=N/NC(=S)Nc2cccnc2)cc1	.	-	-	.	1.5
CN(C)c1ccc2c(c1)[C@H]1C[C@H](CC(=O)NCc3ccc(Oc4ccccc4)cc3)O[C@H](CO)[C@H]1O2	-	21	-	-	-
CN(C)c1cc[n+](CC(=O)Nc2ccc(OC(F)F)cc2)cc1	-	-	-	107	-
Fc1ccc(NC(=S)NN=Cc2ccccc2Cl)cc1	-	.	-	-	43
Oc1ccccc1/C=N/[n+]1ccccc1	-	-	-	97	-
CN1c2ccc(C3=CCCCC3)cc2[C@@H]2[C@@H](CCN2C(=O)Nc2ccccc2F)[C@@H]1CO	-	-	-	-	-
O=C(NCc1cccnc1)c1c(O)c2cccc3c2n(c1=O)CCC3	-	.	.	-	43
Cc1ccc(NCC(=O)N/N=C/c2ccncc2)cc1	-	-	.	-	-
N#C/C(=C(/O)COc1ccccc1)c1nc2ccccc2s1	-	-	-	-	-
O=c1[nH]c(SCc2ccccc2)nc2c1sc1ccccc12	.	-	-	-	44
C[C@@H]1CN([C@H](C)CO)C(=O)c2cc(NC(=O)Nc3ccc(F)cc3)ccc2O[C@@H](C)CCCCO[C@H]1CN(C)Cc1ccncc1	-	.	-	.	-
COc1ccc(-c2cc(C(=O)N3CCN(c4ncccn4)CC3)c3ccccc3n2)cc1OC	-	-	-	-	-
COc1ccc(/C=N/OC(=O)Nc2ccccc2OC)cc1	-	-	-	-	43
CCC#CCN(Cc1ccccc1Br)[C@H](/C=C/c1ccccc1)[C@@H](O)Cc1ccccc1	-	-	.	-	-
CN1C[C@@H]2[C@H](c3ccccc31)[C@H](CO)N2C(=O)CN1CCOCC1	-	-	.	-	-
O=C(CCNC(=O)C1CCN(S(=O)(=O)c2ccc(F)cc2)CC1)NCc1cccnc1	-	-	-	-	-
CS(=O)(=O)Nc1ccc2c(c1)[C@@H]1C[C@@H](CC(=O)NCCN3CCCCC3)O[C@H](CO)[C@@H]1O2	-	-	.	-	-
CN1CCN(C(=O)[C@H]2[C@H](CO)[C@H]3Cn4c(cccc4=O)[C@H]3N2Cc2ccccc2F)CC1	.	-	.	-	-
O=C(CNC(=O)c1ccccc1)OCC(=O)N1N=C(c2ccc(Cl)cc2)CC1c1ccco1 (stereo not given)	.	-	-	-	43.0
CC(=O)N1[C@@H](CO)[C@@H]2c3ccccc3N(C(=O)Nc3cc(F)ccc3F)C[C@@H]21	-	-	.	-	-
Cc1ccc(S(=O)(=O)N(C)C[C@H]2OCCCC[C@@H](C)Oc3ccc(NC(=O)NC(C)C)cc3C(=O)N([C@H](C)CO)C[C@H]2C)cc1	-	-	-	-	.
COc1cccc(NC(=O)N[C@H]2C=C[C@@H](CC(=O)N3CCCCC3)O[C@@H]2CO)c1	-	-	.	-	-
CCCNC(=O)C1(C)CCCN(C(=O)C2(c3ccc(Cl)cc3)CCCC2)C1 (stereo not given)	-	30	-	-	-
COc1ccc(S(=O)(=O)Nc2ccc3c(c2)C(=O)N([C@@H](C)CO)C[C@H](C)[C@@H](CN(C)Cc2ccncc2)OCCCC[C@@H](C)O3)cc1	-	-	.	-	-
CO[C@@H]1CN(C)C(=O)c2ccc(NC(=O)Cc3ccccc3)cc2OC[C@H](C)N(C(=O)c2ccccc2F)C[C@H]1C	-	-	-	.	-

Compound activity as filed in PubChem.
